High-throughput results (PubChem BioAssay)
OXTR potentiator: human OXTR potentiators, primary screen, fluorescence, CHO-OTR cells, Fluo-8 calcium | activation, % at 3 µM | 320,000 tested, 0.061% active | Fluo-8 calcium fluorescence, potentiator mode; 0% = oxytocin EC15, 100% = EC100 | Oxytocin receptor (Homo sapiens), P30559;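 active = activation above that plate's cutoff, the mean activation of tested compounds plus 3 SD, cut at about 6.6% in these data, passing the limit was not always enough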;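 note: 100% uses oxytocin at 75 nM as the full agonist control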
Target sequence (P30559 whole entry, looked up): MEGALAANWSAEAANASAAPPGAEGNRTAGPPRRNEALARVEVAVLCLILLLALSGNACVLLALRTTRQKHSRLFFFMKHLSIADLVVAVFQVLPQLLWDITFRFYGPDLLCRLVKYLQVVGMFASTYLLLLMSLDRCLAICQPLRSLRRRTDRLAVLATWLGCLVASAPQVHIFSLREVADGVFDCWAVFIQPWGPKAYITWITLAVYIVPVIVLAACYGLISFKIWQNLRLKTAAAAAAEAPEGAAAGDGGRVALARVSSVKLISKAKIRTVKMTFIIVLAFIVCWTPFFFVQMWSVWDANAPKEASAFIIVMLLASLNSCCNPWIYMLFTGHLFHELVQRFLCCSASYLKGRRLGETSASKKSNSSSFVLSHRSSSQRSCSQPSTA
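Assay system: CHO cell line stably expressing human OTR. Reagent: EC15 oxytocin agonist. Dosing: single dose, 3.0 µM nominal final compound concentration. Timing: compound 6 min at room temperature before oxytocin, 100 s read. Signal: kinetic Fluo-8 calcium fluorescence. Controls: oxytocin EC15 low and EC100 high.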
TAAR1 agonist: human TAAR1 agonists, primary screen, Fluo-8 calcium fluorescence, CHO RD-HGA16 cells. activation, % at 3 µM. vehicle wells 0%, saturating PEA agonist 100%. 360,000 tested, 0.99% active. Trace amine-associated receptor 1 (Homo sapiens), Q96RJ0;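 active = activation above the mean activation of all test compounds in the run plus 3 SD, cut at about 38% in these data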
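Test system: RD-HGA16 (CHO) cells co-expressing Gα16 and hTAAR1; dosing: one-point dosing at 3 µM (nominal); timing: 17-24 h seeding, 75 min 37 °C dye, 30 min RT; signal: kinetic Fluo-8 calcium fluorescence; read-out basis: % activation relative to PEA EC100 response; controls: DMSO and PEA EC100; replicates: n 1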
V1R ag counter: agonists of human V1a receptor, primary screen, counter-screen for OXTR agonist project, fluorescence, CHO-V1R cells. Fluo-8 calcium fluorescence, agonist mode; 0% DMSO, 100% 3 nM vasopressin. activation, % at 3 µM. 320,000 tested, 0.25% active. AID 2797, 2010;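 active = activation above the mean activation of all tested compounds plus 3 SD, per screening run, cut at about 20% in these data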;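 note: signal is peak over basal fluorescence ratio across a 100 second FLIPR read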
OXTR ag: human OXTR agonists, primary screen, fluorescence, CHO-OTR cells, Fluo-8 calcium | activation, % at 3 µM | 320,000 tested, 0.32% active | Oxytocin receptor (Homo sapiens), P30559 | Fluo-8 calcium fluorescence; normalized: DMSO 0%, oxytocin 100%;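 active = activation above the mean of all tested compounds plus 3 SD, cutoff set per screening run, cut at about 20% in these data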;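 note: peak over basal fluorescence ratio from a 100 s FLIPR kinetic read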
TAAR1 antag: human TAAR1 antagonists, primary screen, Fluo-8 calcium fluorescence, CHO RD-HGA16 cells; antagonist; inhibition, % at 3 µM; 360,000 tested, 1.5% active; AID 624466, 2012;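 active = inhibition above a per-plate cutoff, the mean inhibition of test compounds on that plate plus 3 SD, cut at about 49% in these data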;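 note: 0% = DMSO plus EC80 beta-PEA response and 100% = DMSO alone without agonist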
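Test system – hTAAR1-expressing CHO RD-HGA16 cells, Gα16-coupled · Also added – β-PEA at EC80 concentration, post-compound challenge · Compound – 3 µM, single point · Incubation – dye loading 75 min at 37 °C, then 30 min room temperature · Measured by – Fluo-8 intracellular calcium dye fluorescence, real-time kinetic reads · Benchmarks – vehicle and agonist controls · Replicates – singlicate, one well per test compound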
An asterisk follows results filed as active; . = not tested or not shown. Hits are enriched below; roughly 2.3% of the tested compounds scored in any of these assays.

SMILES	OXTR potentiator	TAAR1 agonist	V1R ag counter	OXTR ag	TAAR1 antag
C=CC[C@@H](Cc1ccc(F)cc1)C(=O)OC[C@H]1CCCN1C(=O)[C@H](CC=C)CC(=O)N[C@H](CO)Cc1ccccc1	-8	13	2	-1	50*
COC(=O)[C@@H]1[C@@H](C#N)C2(c3ccccc3-c3ccccc32)N(c2ccc(Cl)cc2)N1C#N	1	3	-1	-1	50*
NNC(=O)c1ccc(N2CCc3ccccc32)c([N+](=O)[O-])c1	-6	-1	0	1	55*
C[C@H]1CN([C@@H](C)CO)C(=O)c2cccc(NC(=O)c3nc4ccccc4s3)c2O[C@H]1CN(C)C(=O)Nc1ccc(F)cc1	-7	33	2	3	55*
CC(C)(C)C(=O)NC(=S)NNC(=O)c1ccncc1	8	1	0	0	14
CSC1=NSC2=NC(=O)/C(=C\c3cccs3)C(=N)N12	-4	4	1	2	2
CCC/C=C/c1ccc(CN2C(C(C)C)C(=O)N(Cc3cn(CCC4OCCCO4)nn3)CCS2(=O)=O)cc1 (stereo not drawn)	.	1	.	.	-8
CC(C)(C)OC(=O)NCCCCCNC(=O)c1[nH]cnc1C(=O)N[C@@H](CCCCNC(=O)OC(C)(C)C)C(=O)OC(C)(C)C	-12	.	0	-2	.
COCCN1Cc2cc(C(=O)OC)c3c(c2C1=O)c1cc(OC)ccc1n3S(=O)(=O)c1ccc(F)cc1	.	0	.	.	-5
COc1ccc(-c2nn(-c3ccccc3)cc2/C=N/NC(=O)c2ccc3c(c2)OCO3)cc1	-10	.	1	-1	.
CS(=O)(=O)Nc1cccc(NC(=O)c2ccc(-c3ccc(F)c(F)c3)c3ccoc23)c1	.	4	.	.	37
CC(C)(C)C(=O)NCCCc1nc2ccccc2n1CCCOc1ccc(Cl)cc1	-8	19	8	9	66*
Cc1ccc(S(=O)(=O)N2CCOCC2)cc1C(=O)NC(=S)N1CC(C)CC(C)C1 (stereo not drawn)	-7	39*	0	-1	-2
CCCC(=O)Nc1nc(C(=O)OCC)cs1	-3	6	1	1	12
S=C1NCN(CC2CC2)CN1	.	2	.	.	-10
CC(C)C(=O)NC(=S)Nc1ccc(S(=O)(=O)Nc2ccccc2)cc1	-9	23	11	5	17
Cc1cc(OCC(=O)OCC(=O)N2c3ccccc3NC(=O)C2(C)C)ccc1Cl	-12	8	9	8	70*
CCOC(=O)C1CCN(c2cc3c(cc2NC(=O)c2ccccc2Cl)n(C)c(=O)n3C)CC1	-6	4	0	-1	56*
Cc1cc(C(=O)CN2C(=O)CCC2=O)c(C)n1Cc1ccccc1	-18	40*	4	12	3
O=C(Cc1cccs1)N(Cc1cccs1)C1(C(=O)NC2CCCC2)CCCCC1	-19	8	28*	24*	12
Cc1cc(C(=O)Nc2cccc3c2O[C@H](CN(C)CC2CC2)[C@@H](C)CN([C@H](C)CO)C3=O)n(C)n1	3	43*	0	1	14
COCCN(C(=O)CSc1nnc(-c2ccc(C(C)(C)C)cc2)n1N)c1c(N)n(CC(C)C)c(=O)[nH]c1=O	1	1	1	1	7
C=C1[C@@H](C)CN[C@@H]1CCO	.	10	.	.	-9
Cc1ccc(NC(=O)CSc2nn(-c3ccccc3)c(=S)s2)cc1S(=O)(=O)N(C)C	-9	10	10	10	51*
CCOC(=O)c1cc(C(=O)OCC)c(=O)[nH]c1SCc1ccccc1	-17	41*	2	-2	-27
SMILES	OXTR potentiator	TAAR1 agonist	V1R ag counter	OXTR ag	TAAR1 antag
Oc1ccc2sc(-c3ccccc3O)c(-c3ccc(OCCN4CCCCC4)cc3)c2c1	.	39*	.	.	53*
CS(=O)(=O)Nc1cccc(NC(=O)c2cccc3c(-c4ccc(F)c(F)c4)coc23)c1	.	1	.	.	64*
O=C(NC1=NCCS1)c1ccc(Cl)c(S(=O)(=O)N2CCOCC2)c1	-16	5	2	0	-6
O=C(Cn1cnc2cc([N+](=O)[O-])ccc2c1=O)NCc1ccc(Cl)cc1	-13	14	6	8	9
Cn1c(/C(C#N)=C(\O)c2ccc([N+](=O)[O-])cc2)nc2ccccc21	-1	5	1	1	8
COc1ccc(N(CC(=O)N2CCc3ccccc3C2)S(C)(=O)=O)cc1	-5	42*	1	0	2
CCOC(=O)C(Cc1ccc(NC(=O)/C(=C/c2ccc(OC(C)=O)cc2)NC(C)=O)cc1)N1C(=O)c2ccccc2C1=O (stereo not drawn)	-21	11	1	0	49*
NC(=S)N/N=C/c1cccc(O)c1O	-6	4	0	0	16
Cc1cccc(C)c1-n1c(C)cc(/C=N\Nc2ccc([N+](=O)[O-])cn2)c1C	-6	15	2	1	51*
CC(C)C[C@H]1CN(CCCC[C@@H]2CNC(=O)C(=O)N2Cc2ccccc2)C(=O)C(=O)N1CC1CCCCC1	.	-1	.	.	-7
CSC1=NSC2=NC(=O)/C(=C/c3coc4ccccc4c3=O)C(=N)N12	-12	375*	88*	176*	104*
CC(=O)Nc1ccc(CNc2nc(NCc3cccs3)nc3ccsc23)cc1	.	36	.	.	49*
COCCCNC(=O)c1oc2ccc(S(=O)(=O)N3CCOCC3)cc2c1C	0	7	0	0	6
O=C(CSc1nnc(-c2ccccc2)o1)c1nnc(-c2ccccc2)o1	-7	6	0	0	9
C=CCN(c1ccccc1OC)S(=O)(=O)c1cccc(C(=O)OCC(=O)c2c(N)n(C)c(=O)n(C)c2=O)c1	.	9	.	.	52*
COc1ccc(C(=O)NCCCCCCNC(=O)c2ccc(OC)cc2)cc1	-6	-1	-1	0	-17
O=C(COc1ccccc1)Nc1cccc(-c2nc3ccccc3[nH]2)c1	-10	9	3	1	49*
COc1cccc(C(NC(C)=O)c2nc(-c3ccccc3C)cs2)c1 (stereo not drawn)	.	2	.	.	-3
CNCCNC[C@H](Cc1cccc2ccccc12)NCCc1ccccc1	-1	38*	2	2	-10
COc1ccc(CN(C)C(=O)C(CCSC)NS(=O)(=O)c2ccc3c(c2)OCCO3)c(OC)c1OC (stereo not drawn)	.	12	.	.	56*
C=CCNC(=S)N1C[C@H]2CON(C)[C@H]2C[C@H]1c1ccccc1Br	.	2	.	.	-25
Oc1ccc(Cl)cc1CNCc1ccc(Cl)cc1	-10	49*	4	15	8
